Test results published in ChEMBL document CHEMBL1129260, “Evaluation of the stability and animal biodistribution of gadolinium (III) benzylamine-derivatized diethylenetriaminepentaacetic acid” (J Med Chem, 1996).

Columns and labels:
Conditions in all cases: in vivo
Rattus norvegicus [1] = species on record: Rattus norvegicus; assay: Biodistribution of Gd-LDTA (conjugated with mannose BSA) protein using [111In]- in mature female Sprague-Dawley rat blood after injecting for 24 hour.; type: ADME, organism-based
Outline: (§1)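 Conjugate of SCN-LDTPA with BSA, mannosylated BSA or galactosylated BSA (10 equiv chelate, pH 9 bicine, RT 24 h; FPLC-purified) was labelled with 340 μCi 111In acetate at pH 5.5 for 45 min. It was then gel-filtered (Biospin-6) and checked for purity by FPLC. Mature female Sprague-Dawley rats received 19 μg of conjugate. Four rats per time point (1, 4, 24, 48 h) were killed; blood, liver, bone, kidney and colon were taken and %ID/organ was calculated.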

Rattus norvegicus [2] = species on record: Rattus norvegicus; assay: Biodistribution of In-LDTA (conjugated with BSA) protein using [111In]- in mature female Sprague-Dawley rat bone after injecting for 48 hour.; type: ADME, organism-based, Bone element
Outline: (§2)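 SCN-LDTPA was coupled (pH 9 bicine, 24 h, RT) to BSA, mannosylated BSA or galactosylated BSA and FPLC-purified. The conjugate (400 μg) was labeled with 340 μCi 111In acetate at pH 5.5 for 45 min and gel-filtered. Mature female Sprague-Dawley rats received 19 μg of conjugate; four rats per time point. Blood, liver, bone, kidney and colon were taken and reported as %ID/organ.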

Rattus norvegicus [3] = species on record: Rattus norvegicus; assay: Biodistribution of Gd-LDTA (conjugated with mannose BSA) protein using [111In]- in mature female Sprague-Dawley rat kidney after injecting for 4 hour.; type: ADME, organism-based
Rattus norvegicus [4] = species on record: Rattus norvegicus; assay: Biodistribution of Gd-DTA (conjugated with BSA)protein using [153Gd]- in mature female Sprague-Dawley rat bone after injecting for 48 hour.
Rattus norvegicus [5] = species on record: Rattus norvegicus; assay: Biodistribution of Gd-DTA (conjugated with BSA)protein using [111In]- in mature female Sprague-Dawley rat blood after injecting for 48 hour.; type: ADME, organism-based; outline: as §1
Rattus norvegicus [6] = species on record: Rattus norvegicus; assay: Biodistribution of In-LDTA (conjugated with mannoseBSA) protein using [111In]- in mature female Sprague-Dawley rat liver after injecting for 24 hour.; type: ADME, organism-based; outline: as §2
Rattus norvegicus [7] = species on record: Rattus norvegicus; assay: Biodistribution of Gd-DTA (conjugated with BSA)protein using [111In]- in mature female Sprague-Dawley rat colon after injecting for 24 hour.; type: ADME, organism-based; outline: as §1
Rattus norvegicus [8] = species on record: Rattus norvegicus; assay: Biodistribution of In-LDTA (conjugated with mannoseBSA) protein using [111In]- in mature female Sprague-Dawley rat colon after injecting for 24 hour.; type: ADME, organism-based; outline: as §2
Rattus norvegicus [9] = species on record: Rattus norvegicus; assay: Biodistribution of Gd-LDTA (conjugated with mannose BSA) protein using [111In]- in mature female Sprague-Dawley rat bone marrow after injecting for 1 hour.; type: ADME, organism-based
Rattus norvegicus [10] = species on record: Rattus norvegicus; assay: Biodistribution of In-LDTA (conjugated with BSA) protein using [111In]- in mature female Sprague-Dawley rat kidney after injecting for 1 hour.; type: ADME, organism-based; outline: as §2
Rattus norvegicus [11] = species on record: Rattus norvegicus; assay: Biodistribution of In-LDTA (conjugated with galactose BSA)protein using [111In]- in mature female Sprague-Dawley rat blood after injecting for 48 hour.; type: ADME, organism-based; outline: as §2
Rattus norvegicus [12] = species on record: Rattus norvegicus; assay: Biodistribution of Gd-DTA (conjugated with BSA)protein using [111In]- in mature female Sprague-Dawley rat blood after injecting for 1 hour.; type: ADME, organism-based; outline: as §1
Rattus norvegicus [13] = species on record: Rattus norvegicus; assay: Biodistribution of Gd-LDTA (conjugated with mannose BSA) protein using [111In]- in mature female Sprague-Dawley rat kidney after injecting for 48 hour.; type: ADME, organism-based
Rattus norvegicus [14] = species on record: Rattus norvegicus; assay: Biodistribution of In-LDTA (conjugated with mannoseBSA) protein using [111In]- in mature female Sprague-Dawley rat colon after injecting for 4 hour.; type: ADME, organism-based; outline: as §2
Rattus norvegicus [15] = species on record: Rattus norvegicus; assay: Biodistribution of Gd-LDTA (conjugated with mannose BSA) protein using [111In]- in mature female Sprague-Dawley rat colon after injecting for 96 hour.; type: ADME, organism-based
Rattus norvegicus [16] = species on record: Rattus norvegicus; assay: Biodistribution of In-LDTA protein using [111In]- in mature female Sprague-Dawley rat blood after injecting for 1 hour.; type: ADME, organism-based; outline: as §2
Rattus norvegicus [17] = species on record: Rattus norvegicus; assay: Biodistribution of Gd-DTA (conjugated with BSA)protein using [153Gd]- in mature female Sprague-Dawley rat bone after injecting for 96 hour.
Rattus norvegicus [18] = species on record: Rattus norvegicus; assay: Biodistribution of In-LDTA (conjugated with BSA) protein using [111In]- in mature female Sprague-Dawley rat blood after injecting for 48 hour.; type: ADME, organism-based; outline: as §2
Rattus norvegicus [19] = species on record: Rattus norvegicus; assay: Biodistribution of In-LDTA (conjugated with mannoseBSA)protein using [111In]- in mature female Sprague-Dawley rat blood after injecting for 1 hour.; type: ADME, organism-based; outline: as §2
Rattus norvegicus [20] = species on record: Rattus norvegicus; assay: Biodistribution of In-LDTA (conjugated with mannoseBSA) protein using [111In]- in mature female Sprague-Dawley rat kidney after injecting for 1 hour.; type: ADME, organism-based; outline: as §2
Rattus norvegicus [21] = species on record: Rattus norvegicus; assay: Biodistribution of Gd-LDTA (conjugated with galactose BSA) protein using [111In]- in mature female Sprague-Dawley rat bone after injecting for 48 hour.; type: ADME, organism-based, Bone element; outline: as §1
Rattus norvegicus [22] = species on record: Rattus norvegicus; assay: Biodistribution of Gd-LDTA (conjugated with galactose BSA) protein using [111In]- in mature female Sprague-Dawley rat colon after injecting for 4 hour.; type: ADME, organism-based; outline: as §1
Rattus norvegicus [23] = species on record: Rattus norvegicus; assay: Biodistribution of In-LDTA (conjugated with galactose BSA)protein using [111In]- in mature female Sprague-Dawley rat bone after injecting for 24 hour.; type: ADME, organism-based, Bone element; outline: as §2
Rattus norvegicus [24] = species on record: Rattus norvegicus; assay: Biodistribution of In-LDTA (conjugated with galactose BSA)protein using [111In]- in mature female Sprague-Dawley rat kidney after injecting for 24 hour.; type: ADME, organism-based; outline: as §2
Rattus norvegicus [25] = species on record: Rattus norvegicus; assay: Biodistribution of Gd-LDTA (conjugated with galactose BSA) protein using [111In]- in mature female Sprague-Dawley rat bone after injecting for 24 hour.; type: ADME, organism-based, Bone element; outline: as §1
Rattus norvegicus [26] = species on record: Rattus norvegicus; assay: Biodistribution of Gd-DTA (conjugated with BSA) protein using [111In]- in mature female Sprague-Dawley rat colon after injecting for 48 hour.; type: ADME, organism-based; outline: as §1
Rattus norvegicus [27] = species on record: Rattus norvegicus; assay: Biodistribution of Gd-LDTA (conjugated with galactose BSA) protein using [111In]- in mature female Sprague-Dawley rat bone marrow after injecting for 4 hour.; type: ADME, organism-based
Rattus norvegicus [28] = species on record: Rattus norvegicus; assay: Biodistribution of In-LDTA (conjugated with galactose BSA)protein using [111In]- in mature female Sprague-Dawley rat kidney after injecting for 4 hour.; type: ADME, organism-based; outline: as §2
Rattus norvegicus [29] = species on record: Rattus norvegicus; assay: Biodistribution of In-LDTA (conjugated with BSA)protein using [111In]- in mature female Sprague-Dawley rat colon after injecting for 48 hr.; type: ADME, organism-based; outline: as §2
Rattus norvegicus [30] = species on record: Rattus norvegicus; assay: Biodistribution of In-LDTA (conjugated with mannoseBSA) protein using [111In]- in mature female Sprague-Dawley rat kidney after injecting for 48 hour.; type: ADME, organism-based; outline: as §2
Rattus norvegicus [31] = species on record: Rattus norvegicus; assay: Biodistribution of Gd-DTA (conjugated with BSA)protein using [111In]- in mature female Sprague-Dawley rat liver after injecting for 4 hour.; type: ADME, organism-based; outline: as §1
Rattus norvegicus [32] = species on record: Rattus norvegicus; assay: Biodistribution of In-LDTA (conjugated with mannoseBSA)protein using [111In]- in mature female Sprague-Dawley rat blood after injecting for 24 hour.; type: ADME, organism-based; outline: as §2
Rattus norvegicus [33] = species on record: Rattus norvegicus; assay: Biodistribution of In-LDTA (conjugated with galactose BSA)protein using [111In]- in mature female Sprague-Dawley rat bone after injecting for 1 hour.; type: ADME, organism-based, Bone element; outline: as §2
Rattus norvegicus [34] = species on record: Rattus norvegicus; assay: Biodistribution of Gd-LDTA (conjugated with mannose BSA) protein using [111In]- in mature female Sprague-Dawley rat bone marrow after injecting for 24 hour.; type: ADME, organism-based
Rattus norvegicus [35] = species on record: Rattus norvegicus; assay: Biodistribution of Gd-LDTA (conjugated with mannose BSA) protein using [111In]- in mature female Sprague-Dawley rat liver after injecting for 96 hour.; type: ADME, organism-based
Rattus norvegicus [36] = species on record: Rattus norvegicus; assay: Biodistribution of In-LDTA (conjugated with galactose BSA)protein using [111In]- in mature female Sprague-Dawley rat bone after injecting for 48 hour.; type: ADME, organism-based, Bone element; outline: as §2

SMILES: Nc1ccc(CC(C(=O)O)N(CCN(CC(=O)O)CC(=O)O)CCN(CC(=O)O)CC(=O)O)cc1 (stereo unspecified)
- ID/organ (Rattus norvegicus [1]): 0.063%
- ID/organ (Rattus norvegicus [2]): 25.9%
- ID/organ (Rattus norvegicus [3]): 0.542%
- ID/organ (Rattus norvegicus [4]): 35.9%
- ID/organ (Rattus norvegicus [5]): 3.37%
- ID/organ (Rattus norvegicus [6]): 75.2%
- ID/organ (Rattus norvegicus [7]): 2.83%
- ID/organ (Rattus norvegicus [8]): 0.732%
- ID/organ (Rattus norvegicus [9]): 2.61%
- ID/organ (Rattus norvegicus [10]): 3.15%
- ID/organ (Rattus norvegicus [11]): 0.0267%
- ID/organ (Rattus norvegicus [12]): 83.4%
- ID/organ (Rattus norvegicus [13]): 0.379%
- ID/organ (Rattus norvegicus [14]): 0.156%
- ID/organ (Rattus norvegicus [15]): 0.241%
- ID/organ (Rattus norvegicus [16]): 61.3%
- ID/organ (Rattus norvegicus [17]): 44.6%
- ID/organ (Rattus norvegicus [18]): 3.33%
- ID/organ (Rattus norvegicus [19]): 0.255%
- ID/organ (Rattus norvegicus [20]): 0.144%
- ID/organ (Rattus norvegicus [21]): 8.7%
- ID/organ (Rattus norvegicus [22]): 4.09%
- ID/organ (Rattus norvegicus [23]): 0.379%
- ID/organ (Rattus norvegicus [24]): 0.112%
- ID/organ (Rattus norvegicus [25]): 7.01%
- ID/organ (Rattus norvegicus [26]): 2.37%
- ID/organ (Rattus norvegicus [27]): 0.109%
- ID/organ (Rattus norvegicus [28]): 0.0688%
- ID/organ (Rattus norvegicus [29]): 5.52%
- ID/organ (Rattus norvegicus [30]): 0.465%
- ID/organ (Rattus norvegicus [31]): 18.6%
- ID/organ (Rattus norvegicus [32]): 0.129%
- ID/organ (Rattus norvegicus [33]): 0.227%
- ID/organ (Rattus norvegicus [34]): 2.13%
- ID/organ (Rattus norvegicus [35]): 24.4%
- ID/organ (Rattus norvegicus [36]): 0.29%
